Test results reported in PMC5704914 (Biochemistry, 2017).

Test system: α11.2 AAs 1506-1871
Assay: Yeast two-hybrid interaction of α-actinin-1 fragments with α11.2 C-terminus
Type: binding, rabbit
Conditions: α-actinin-1 prey in pGADT7; X-α-Gal
Method in brief: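 Bait plasmids (α11.2 C-terminal fragments) and α-actinin-1 full-length or fragment prey (Gal4 activation domain, pGADT7) were co-transformed into Y2H Gold yeast. Co-transformants were selected on Leu−/Trp− plates with X-α-Gal, then colonies were replated onto Leu/Trp/His/Ade quadruple-dropout plates plus X-α-Gal to score interaction.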

B1: SR234EF: C-terminal four EF hands preceded by three spectrin repeats of α-actinin-1 (AAs 391-892) (protein)
chain: RLDHLAEKFRQKASIHEAWTDGKEAMLRQKDYETATLSEIKALLKKHEAFESDLAAHQDRVEQIAAIAQELNELDYYDSPSVNARCQKICDQWDNLGALTQKRREALERTEKLLETIDQLYLEYAKRAAPFNNWMEGAMEDLQDTFIVHTIEEIQGLTTAHEQFKATLPDADKERLAILGIHNEVSKIVQTYHVNMAGTNPYTTITPQEINGKWDHVRQLVPRRDQALTEEHARQQHNERLRKQFGAQANVIGPWIQTKMEEIGRISIEMHGTLEDQLSHLRQYEKSIVNYKPKIDQLEGDHQLIQEALIFDNKHTNYTMEHIRVGWEQLLTTIARTINEVENQILTRDAKGISQEQMNEFRASFNHFDRDHSGTLGPEEFKACLISLGYDIGNDPQGEAEFARIMSIVDPNRLGVVTFQAFIDFMSRETADTDTADQVMASFKILAGDKNYITMDELRRELPPDQAEYCIARMAPYTGPDSVPGALDYMSFSTALYGESDL
modifications: left off: Gal4 activation domain, end not stated, kept
Q: How did the “interaction of α-actinin-1 polypeptide with α11.2 AAs 1506-1871 (Y2H)” value turn out when B1 was run?
A: Its value is “consistently strong interaction readouts”.
